Assay results gathered from unrelated publications.
Lines come from different studies, so protocols differ.
Target: Prostaglandin G/H synthase 2 (PTGS2, Homo sapiens, UniProt P35354)
Effect on: enzyme activity
Mode: inhibitor
Sequence (P35354 18-604, as in one of the studies): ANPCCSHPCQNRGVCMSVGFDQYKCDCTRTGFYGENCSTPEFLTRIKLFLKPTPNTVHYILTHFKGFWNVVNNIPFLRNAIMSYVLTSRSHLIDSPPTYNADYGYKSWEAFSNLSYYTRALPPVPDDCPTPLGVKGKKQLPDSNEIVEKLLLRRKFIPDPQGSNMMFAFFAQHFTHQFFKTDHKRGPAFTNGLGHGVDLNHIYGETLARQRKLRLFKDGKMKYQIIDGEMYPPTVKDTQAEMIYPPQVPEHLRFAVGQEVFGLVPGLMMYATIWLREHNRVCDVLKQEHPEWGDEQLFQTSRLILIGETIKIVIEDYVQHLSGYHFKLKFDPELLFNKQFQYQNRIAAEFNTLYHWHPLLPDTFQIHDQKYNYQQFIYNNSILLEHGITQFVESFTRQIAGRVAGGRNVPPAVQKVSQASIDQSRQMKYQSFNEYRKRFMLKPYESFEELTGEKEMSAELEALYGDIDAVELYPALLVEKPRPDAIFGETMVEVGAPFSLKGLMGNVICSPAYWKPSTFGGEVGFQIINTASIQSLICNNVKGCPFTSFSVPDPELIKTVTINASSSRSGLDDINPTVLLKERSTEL

`O=C(Nc1ccc(-c2ccccc2)cc1)c1cnn(-c2ccc([N+](=O)[O-])cc2)c1C(F)(F)F` gave an IC50 of 6 µM.
`NS(=O)(=O)c1ccc(-n2nc(C(=O)NN=Cc3cccnc3)cc2-c2ccccc2)cc1` gave an IC50 of 3.93 µM.
The IC50 of `Cc1ccc(S(=O)(=O)NNc2ccc([N+](=O)[O-])cc2[N+](=O)[O-])cc1` is reported as 4.74 µM.
`COc1cc(NC(=O)c2cnn(-c3ccc([N+](=O)[O-])cc3)c2C(F)(F)F)cc(OC)c1` has an IC50 of 5.78 µM.
The IC50 of `O=C(COC(=O)c1ccccc1Nc1cccc(C(F)(F)F)c1)Nc1ccc(F)cc1` is reported as 58 µM.
`CC(=NNC(=O)c1cc(-c2ccccc2)n(-c2ccc(S(N)(=O)=O)cc2)n1)c1ccc(C)cc1` has an IC50 of 1.34 µM.
`Cc1ccc(S(=O)(=O)NNC(=O)COC(=O)c2ccccc2Nc2cccc(C(F)(F)F)c2)cc1` gave an IC50 of 9 µM.
`Cc1ccc(S(=O)(=O)[N](Nc2ccc([N+](=O)[O-])cc2[N+](=O)[O-])[Sn]([Cl])[Cl])cc1` gave an IC50 of 2.74 µM.
